In ChEMBL document CHEMBL1909561, “Stable and orally bio-available pro-drugs of CPS11” (Bioorg Med Chem Lett, 2011):
Activity calls are given as the source filed them. The rule behind the calls is not given here.

Tests used:
[1] = Stability of the compound assessed as purity after 2 months by HPLC method (reference value: 98.9%); type: physicochemical; details: 1461 h
[2] = Aqueous solubility of the compound after 8 hrs by UV spectroscopy; type: physicochemical
[3] = Stability of the compound in aqueous solution after 8 hrs; type: physicochemical; details: buffer
How it was run: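 Stability followed in aqueous solution over 8 h.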

[4] = Bioavailability in intragastrically administered rat; type: ADME, organism-based; details: in vivo, po
How it was run: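 Single intragastric dose given to rats; oral bioavailability determined.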

Rattus norvegicus = assay: Prodrug activation in IV dosed rat assessed as formation of CPS11; type: organism-based; details: in vivo
Mus musculus [5] = assay: Toxicity in mouse assessed as mouse survival at 65 mg/kg, ip for 5 days co-administered with taxol at 5 mg/kg, iv on day 7 post challenge; type: organism-based; details: in vivo, 120 h
How it was run: (§1)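 Mice bearing MX-1 human breast tumour fragments (1–2 mm³, implanted subcutaneously in the right flank), five per group. Treatment began on day 7 after inoculation, at a tumour size of about 200 mm³. Groups received vehicle, test compound at 65 mg/kg once daily for five consecutive days, or the same schedule plus Taxol 5 mg/kg iv once on day 7. Survival and body weight loss were monitored.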

Mus musculus [6] = assay: Toxicity in mouse assessed as body weight loss at 65 mg/kg, ip for 5 days co-administered with taxol at 5 mg/kg, iv on day 7 post challenge; type: organism-based; details: in vivo, 120 h; how it was run: as §1
[7] = Antitumor activity against human Lung cancer cells in metastasis model; type: functional, Cancer cell lines
PC-3 = assay: Antitumor activity against human PC3 cells in xenograft model; type: functional
[8] = Stability of the compound after 1 month by HPLC method (reference value: 91.6%); type: physicochemical; details: read-out: Stability
[9] = Toxicity in ip dosed nude mouse administered for 2 weeks; type: organism-based; details: in vivo
[10] = (§2) Antiproliferative activity against human ECV304 cells assessed as growth inhibition after 72 hrs by MTT assay; type: cell-based, ECV-304; details: human, ECV304 cells; read-out: GI
How it was run: (§3)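 ECV-304 grown in RPMI 1640 with 10% bovine serum, seeded 6000 cells/well and left to attach overnight at 37 °C, 5% CO₂. Medium then replaced by fresh medium with 1% FBS plus test agent or DMSO vehicle for 72 h. MTT added for a further 4 h, absorbance read at 535 nm. Duplicate wells, three independent repeats.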

HUVEC [11] = assay: Antiproliferative activity against human HUVEC assessed as tube formation at 195 uM after 24 hrs; type: cell-based
How it was run: (§4)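 HUVECs in M199 with 20% bovine serum and 20 ng/mL bFGF, seeded at 20,000 cells/well onto Matrigel that had gelled 30 min at 37 °C, left to attach overnight. Medium changed to one containing test agent or vehicle (0.5% DMSO) and cultured 24 h at 37 °C, 5% CO₂. Each well photographed and counted.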

MX1 [12] = assay: Antitumor activity against human MX1 cells implanted subcutaneously in mouse at 5 mg/kg, iv administered on day 7 post challenge; type: functional
How it was run: (§5)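 Mice implanted subcutaneously in the right flank with 1–2 mm³ MX-1 tumor fragments. Dosing began on day 7, at about 200 mm³ tumor size. Five mice per group: vehicle; 65 mg/kg once daily for five consecutive days; or that regimen plus Taxol 5 mg/kg iv once on day 7. Read-outs were tumor growth inhibition rate, survival and body weight.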

ECV-304 = assay: as §2; type: cell-based; details: for IC50: Homo sapiens, ECV-304, 72 h; for growth inhibition (GI): human, ecv-304, 72 h; how it was run: as §3
HUVEC [13] = assay: Antiproliferative activity against human HUVEC at 195 uM after 24 hrs; type: cell-based; how it was run: as §4
MX1 [14] = assay: Antitumor activity against human MX1 cells xenografted in mouse at 65 mg/kg, ip for 5 days; type: functional, organism-based; set-up: dose 65 mg/kg; how it was run: as §5
MX1 [15] = assay: Potentiation of taxol-induced antitumor activity against human MX1 cells xenografted in mouse at 65 mg/kg, ip for 5 days co-administered with taxol at 5 mg/kg, iv on day 7 post challenge; type: functional, organism-based; how it was run: as §5
[16] = Stability of the compound assessed as purity after 2 months by HPLC method (reference value: 99.3%); type: physicochemical; details: 1461 h

With `O=C(OCN1C(=O)CCC(N2C(=O)c3ccccc3C2=O)C1=O)c1cccnc1.O=S(=O)(O)c1ccccc1` (stereo not drawn) the Stability [1] was “Stable”, the solubility at 8 h [2] was 840 µg/mL and the Stability [3] was “Stable”. For the same compound, the bioavailability [4] was 60.7%, the Activity (Rattus norvegicus) was “Active” and the Activity (Mus musculus [5]) was “Non-toxic”. For the same compound, the Activity (Mus musculus [6]) was “Non-toxic”.

For `O=C1CCC(N2C(=O)c3ccccc3C2=O)C(=O)N1CO` (stereo not drawn), the “inhibition (INH)” value [7] was 87%, the “inhibition (INH)” value (PC-3) was 90% and the remaining at 730.5 h [8] was 58.9%. The MTD at 336 h [9] was 100 mg/kg.

Work on `O=C1CCC(N2C(=O)c3ccccc3C2=O)C(=O)N1` (stereo not drawn) [THALIDOMIDE] yielded an inhibition at 72 h [10] of 40% and an Activity (HUVEC [11]) of 53%.

`CC(=O)O[C@H]1C(=O)[C@@]2(C)[C@H]([C@H](OC(=O)c3ccccc3)[C@]3(O)C[C@H](OC(=O)[C@H](O)[C@@H](NC(=O)c4ccccc4)c4ccccc4)C(C)=C1C3(C)C)[C@]1(OC(C)=O)CO[C@@H]1C[C@@H]2O` [PACLITAXEL] showed an Activity (MX1 [12]) of 33.1%.

In the case of `O=C(OCN1C(=O)CCC(N2C(=O)c3ccccc3C2=O)C1=O)c1ccccn1` (stereo not drawn), the IC50 (ECV-304) is reported as 100 nM, the “growth inhibition (GI)” value (ECV-304) is reported as “Dose-dependent effect” and the Activity (HUVEC [13]) is reported as 88%.

With `O=C(OCN1C(=O)CCC(N2C(=O)c3ccccc3C2=O)C1=O)c1cccnc1` (stereo not drawn) [listing 1 of 2 here] the IC50 (ECV-304) was 120 nM, the “growth inhibition (GI)” value (ECV-304) was “Dose-dependent effect” and the Activity (HUVEC [13]) was 88%.

With `O=C(OCN1C(=O)CCC(N2C(=O)c3ccccc3C2=O)C1=O)c1cccnc1` (stereo not drawn) [listing 2 of 2 here] the Activity (MX1 [14]) was “inactive” and the Activity (MX1 [15]) was “Active”.

For `O=C(OCN1C(=O)CCC(N2C(=O)c3ccccc3C2=O)C1=O)c1ccncc1` (stereo not drawn), the IC50 (ECV-304) was 180 nM, the “growth inhibition (GI)” value (ECV-304) was “Dose-dependent effect” and the Activity (HUVEC [13]) was 88%.

In the case of `Cl.O=C(OCN1C(=O)CCC(N2C(=O)c3ccccc3C2=O)C1=O)c1cccnc1` (stereo not drawn), the Stability [16] is reported as “Stable”, the solubility at 8 h [2] is reported as 1480 µg/mL and the Stability [3] is reported as “Stable”.
